Measured values as given in ChEMBL document CHEMBL4177755, “Combating Drug-Resistant Fungi with Novel Imperfectly Amphipathic Palindromic Peptides” (J Med Chem, 2018).
In brackets after ≈: the same amount, converted by molar mass.

What was measured:
[1] = test system: Escherichia coli; experiment: Antibacterial activity against Escherichia coli 1005 after 24 hrs; format: functional; settings: Escherichia coli, 1005, 24 h
Method in brief: (§1)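 Broth microdilution. Mid-log bacteria in MHB at a final (0.5−1) × 10^5 CFU/mL were mixed with equal volumes of peptide serially diluted in 0.2% BSA. Plates were incubated 24 h at 37 °C and read at A492. MIC is the lowest concentration inhibiting 95% of growth. Each test was repeated at least 3 times.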

[2] = Antibacterial activity against Salmonella pullorum ATCC 7913 after 24 hrs; format: functional, Salmonella enterica subsp. enterica serovar Pullorum; settings: Salmonella enterica, ATCC 7913, 24 h; method in brief: as §1
[3] = test system: Staphylococcus aureus; experiment: Antibacterial activity against Staphylococcus aureus ATCC 29213 after 24 hrs; format: functional; settings: ATCC 29213, 24 h
Method in brief: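 Modified NCCLS broth microdilution. Mid-log bacteria at (0.5−1) × 10^5 CFU/mL in MHB were mixed 1:1 with peptide serially diluted in 0.2% BSA and incubated 24 h at 37 °C. Absorbance was read at 492 nm; MIC is the lowest concentration inhibiting 95% of growth. At least 3 repeats.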

[4] = Bactericidal activity against Salmonella pullorum ATCC 7913; format: functional, Salmonella enterica subsp. enterica serovar Pullorum; settings: Salmonella enterica, read-out: MBC99.9
Method in brief: (§2)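 Wells from the 24 h, 37 °C MHB microdilution plates (bacteria at a final (0.5−1) × 10^5 CFU/mL; peptide diluted in 0.2% BSA) were plated on agar and incubated overnight. MBC is the lowest concentration killing >99.9% of cells. Each test was reproduced at least 3 times.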

[5] = test system: Staphylococcus aureus; experiment: Bactericidal activity against Staphylococcus aureus ATCC 25923; format: functional; settings: read-out: MBC99.9; method in brief: as §2
[6] = test system: Candida albicans; experiment: Antifungal activity against Candida albicans cgmcc 2.2086 after 48 hrs by broth microdilution method; format: functional; settings: cgmcc 2.2086, 48 h
Method in brief: (§3)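 Modified CLSI M27-A2 broth microdilution. Yeast at (0.5−1) × 10^3 CFU/mL in MOPS-buffered RPMI 1640 was mixed 1:1 with peptide serially diluted in 0.2% BSA and incubated 48 h at 28 °C. Absorbance was read at 492 nm; MIC is the lowest concentration inhibiting 95% of growth. Triplicate, three biological replicates.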

[7] = test system: Candida albicans; experiment: Antifungal activity against Candida albicans SP3903 after 48 hrs by broth microdilution method; format: functional; settings: SP3903, 48 h; method in brief: as §3
[8] = test system: Candida albicans; experiment: Antifungal activity against Candida albicans SP3902 after 48 hrs by broth microdilution method; format: functional; settings: SP3902, 48 h; method in brief: as §3
[9] = test system: Candida albicans; experiment: Antifungal activity against Candida albicans isolated from alveolar fluid after 48 hrs by broth microdilution method; format: functional; method in brief: as §3
[10] = test system: Candida albicans; experiment: Antifungal activity against fluconazole-resistant Candida albicans 56214 after 48 hrs by broth microdilution method; format: functional; settings: Candida albicans, 56214, 48 h; method in brief: as §3
[11] = test system: Pichia kudriavzevii; experiment: Antifungal activity against Candida krusei cgmcc 2.1857 after 48 hrs by broth microdilution method; format: functional; settings: cgmcc 2.1857, 48 h
Method in brief: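 Modified CLSI M27-A2 broth microdilution. Yeast were suspended in MOPS-buffered RPMI 1640 at a final (0.5−1) × 10^3 CFU/mL and mixed 1:1 with peptide serially diluted in 0.2% BSA. Plates were incubated 48 h at 28 °C and read at A492. MIC is the lowest concentration giving 95% inhibition. Run in triplicate with three biological replicates.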

[12] = test system: Candida albicans; experiment: Fungicidal activity against Candida albicans cgmcc 2.2086 after 96 hrs; format: functional; settings: cgmcc 2.2086, 96 h, read-out: MFC99.9
Method in brief: (§4)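 After the 48 h, 28 °C broth microdilution in MOPS-buffered RPMI 1640 (inoculum (0.5−1) × 10^3 CFU/mL), 50 μL from each well was plated on YM agar for a further 48 h at 28 °C. MFC is the lowest concentration killing at least 99.9% of cells. Triplicate, three biological replicates.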

[13] = test system: Candida albicans; experiment: Fungicidal activity against Candida albicans SP3931 after 96 hrs; format: functional; settings: SP3931, 96 h, read-out: MFC99.9; method in brief: as §4
[14] = test system: Candida albicans; experiment: Fungicidal activity against Candida albicans SP3903 after 96 hrs; format: functional; settings: SP3903, 96 h, read-out: MFC99.9; method in brief: as §4
[15] = test system: Candida albicans; experiment: Fungicidal activity against Candida albicans isolated from alveolar fluid after 96 hrs; format: functional; settings: read-out: MFC99.9; method in brief: as §4
[16] = test system: Candida albicans; experiment: Fungicidal activity against fluconazole-resistant Candida albicans 56452 after 96 hrs; format: functional; settings: Candida albicans, 56452, 96 h; read-out: MFC99.9; method in brief: as §4
[17] = test system: Erythrocyte; experiment: Hemolytic activity in human RBC after 1 hr; format: ADME, cell-based
Method in brief: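 Fresh human erythrocytes, diluted 10-fold in PBS pH 7.4, were mixed with equal volumes of peptide and held 1 h at 37 °C. After centrifugation at 1000g, supernatant hemoglobin was read at 576 nm. PBS set 0% and 0.1% Triton X-100 set 100% lysis. MHC is the concentration causing 10% hemolysis. At least three experiments were run, each in technical triplicate.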

[18] = test system: Candida albicans; experiment: Antifungal activity against Candida albicans cgmcc 2.2086 in presence of NaCl by broth dilution method; format: functional
[19] = test system: Candida albicans; experiment: Antifungal activity against Candida albicans cgmcc 2.2086 in presence of KCl by broth dilution method; format: functional
[20] = test system: Candida albicans; experiment: Antifungal activity against Candida albicans cgmcc 2.2086 in presence of NH4Cl by broth dilution method; format: functional
[21] = test system: Candida albicans; experiment: Antifungal activity against Candida albicans cgmcc 2.2086 in presence of MgCl2 by broth dilution method; format: functional
[22] = test system: Candida albicans; experiment: Antifungal activity against Candida albicans cgmcc 2.2086 in presence of CaCl2 by broth dilution method; format: functional
[23] = test system: Candida albicans; experiment: Antifungal activity against Candida albicans cgmcc 2.2086 in presence of 50% human heat-inactivated serum by broth dilution method; format: functional
[24] = Cytotoxicity against mouse RAW264.7 cells assessed as cell viability at 2 to 64 uM after 24 hrs by MTT assay relative to control; format: cell-based; settings: read-out: Activity
Method in brief: (§5)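 MTT viability assay. RAW264.7 or HEK293T cells at (1.0−2.0) × 10^5 per well were exposed to a peptide concentration series for 24 h at 37 °C in 5% CO2. MTT was then added at 0.5 mg/mL final for 4 h; formazan was dissolved in DMSO and read at 570 nm. Results average three independent trials.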

[25] = Cytotoxicity against HEK293T cells assessed as cell viability at 2 to 64 uM after 24 hrs by MTT assay relative to control; format: cell-based, HEK-293T; settings: human, read-out: Activity; method in brief: as §5
[26] = test system: Escherichia coli; experiment: Antibacterial activity against Escherichia coli ATCC 25922 after 18 hrs in presence of NaCl by broth dilution method; format: functional; settings: ATCC 25922, 18 h
[27] = test system: Escherichia coli; experiment: Antibacterial activity against Escherichia coli ATCC 25922 after 18 hrs in presence of NH4Cl by broth dilution method; format: functional; settings: ATCC 25922, 18 h
[28] = test system: Escherichia coli; experiment: Antibacterial activity against Escherichia coli ATCC 25922 after 18 hrs in presence of MgCl2 by broth dilution method; format: functional; settings: ATCC 25922, 18 h
[29] = test system: Escherichia coli; experiment: Antibacterial activity against Escherichia coli ATCC 25922 after 18 hrs in presence of FeCl3 by broth dilution method; format: functional; settings: ATCC 25922, 18 h

Row | Compound | MIC95 [1] [µM] | MIC95 [2] [µM] | MIC95 [3] [µM] | MBC [4] [µM] | MBC [5] [µM] | MIC95 [6] [µM] | MIC95 [7] [µM] | MIC95 [8] [µM] | MIC95 [9] [µM] | MIC95 [10] [µM] | MIC95 [11] [µM] | MFC [12] [µM] | MFC [13] [µM] | MFC [14] [µM] | MFC [15] [µM] | MFC [16] [µM] | HC10 [17] [µM] | MIC [18] [µM] | MIC [19] [µM] | MIC [20] [µM] | further results
1 | CC[C@H](C)[C@H](NC(=O)CN)C(=O)NCC(=O)N[C@@H](C)C(=O)N[C@H](C(=O)N[C@@H](CC(C)C)C(=O)N[C@@H](CCCCN)C(=O)N[C@H](C(=O)N[C@@H](CC(C)C)C(=O)N[C@H](C(=O)N[C@H](C(=O)NCC(=O)N[C@@H](CC(C)C)C(=O)N1CCC[C@H]1C(=O)N[C@@H](C)C(=O)N[C@@H](CC(C)C)C(=O)N[C@H](C(=O)N[C@@H](CO)C(=O)N[C@@H](Cc1c[nH]c2ccccc12)C(=O)N[C@H](C(=O)N[C@@H](CCCCN)C(=O)N[C@@H](CCCNC(=N)N)C(=O)N[C@@H](CCCCN)C(=O)N[C@@H](CCCNC(=N)N)C(=O)N[C@@H](CCC(N)=O)C(=O)N[C@@H](CCC(N)=O)C(N)=O)[C@@H](C)CC)[C@@H](C)CC)[C@@H](C)O)[C@@H](C)O)C(C)C)C(C)C [MELITTIN] | 2 (≈ 5.69 µg/mL) | 2 (≈ 5.69 µg/mL) | 8 (≈ 22.8 µg/mL) | 2 (≈ 5.69 µg/mL) | 4 (≈ 11.4 µg/mL) | 4 (≈ 11.4 µg/mL) | 4 (≈ 11.4 µg/mL) | 2 (≈ 5.69 µg/mL) | 4 (≈ 11.4 µg/mL) | 4 (≈ 11.4 µg/mL) | 2 (≈ 5.69 µg/mL) | 8 (≈ 22.8 µg/mL) | 8 (≈ 22.8 µg/mL) | 4 (≈ 11.4 µg/mL) | 4 (≈ 11.4 µg/mL) | 8 (≈ 22.8 µg/mL) | 0.25 | 8 | 4 | 4 | MIC [21]: 4 µM; MIC [22]: 8 µM; MIC [23]: 64 µM
2 | H-RLRLLLRLR-NH2 | 4 | 4 | 8 | 8 | 8 | 8 | 8 | 4 | 8 | 8 | 8 | 16 | 16 | 8 | 16 | 8 | > 128 | 32 | 16 | 8 | viability at 24 h, up to 64 µM [24]: 70 to 80%; viability at 24 h, up to 64 µM [25]: 70 to 80%; MIC [26]: 4 µM; MIC [27]: 4 µM; MIC [28]: 4 µM; MIC [29]: 4 µM; MIC [21]: 8 µM; MIC [22]: 64 µM
3 | H-RRFRFFFRFRR-NH2 | 4 | 2 | 4 | 4 | 16 | 4 | 2 | 4 | 4 | 4 | 2 | 16 | 8 | 2 | 8 | 4 | > 128 | 16 | 16 | 4 | viability at 24 h, up to 64 µM [24]: 70 to 80%; viability at 24 h, up to 64 µM [25]: 70 to 80%; MIC [26]: 4 µM; MIC [27]: 4 µM; MIC [28]: 2 µM; MIC [29]: 4 µM; MIC [21]: 4 µM; MIC [22]: 16 µM
4 | H-RRIRIIIRIRR-NH2 | 4 | 2 | 4 | 4 | 8 | 2 | 1 | 2 | 2 | 1 | 2 | 2 | 4 | 1 | 4 | 1 | > 128 | 4 | 2 | 2 | viability at 24 h, up to 64 µM [24]: > 85%; viability at 24 h, up to 64 µM [25]: > 85%; MIC [26]: 4 µM; MIC [27]: 4 µM; MIC [28]: 2 µM; MIC [29]: 4 µM; MIC [21]: 2 µM; MIC [22]: 4 µM; MIC [23]: 8 µM
5 | H-RRLRLLLRLRR-NH2 | 4 | 2 | 16 | 8 | 8 | 8 | 2 | 4 | 4 | 4 | 4 | 16 | 16 | 2 | 8 | 8 | > 128 | 64 | 32 | 8 | viability at 24 h, up to 64 µM [24]: 70 to 80%; viability at 24 h, up to 64 µM [25]: 70 to 80%; MIC [26]: 4 µM; MIC [27]: 4 µM; MIC [28]: 2 µM; MIC [29]: 8 µM; MIC [21]: 8 µM; MIC [22]: 64 µM
6 | H-RRWRWWWRWRR-NH2 | 4 | 2 | 2 | 4 | 8 | 4 | 4 | 4 | 4 | 4 | 2 | 8 | 8 | 4 | 8 | 4 | > 128 | 8 | 8 | 4 | viability at 24 h, up to 64 µM [24]: 70 to 80%; viability at 24 h, up to 64 µM [25]: 70 to 80%; MIC [26]: 4 µM; MIC [27]: 4 µM; MIC [28]: 2 µM; MIC [29]: 4 µM; MIC [21]: 4 µM; MIC [22]: 8 µM
7 | H-RWRWWWRWR-NH2 | 2 | 2 | 4 | 8 | 8 | 8 | 8 | 8 | 8 | 4 | 4 | 16 | 16 | 8 | 16 | 4 | > 128 | 16 | 16 | 8 | viability at 24 h, up to 64 µM [24]: 70 to 80%; viability at 24 h, up to 64 µM [25]: 70 to 80%; MIC [26]: 4 µM; MIC [27]: 4 µM; MIC [28]: 2 µM; MIC [29]: 4 µM; MIC [21]: 8 µM; MIC [22]: 32 µM
